Reference: paper PMC5248944 (International Journal of Nanomedicine, 2017)

What was measured:
[1] = type: physicochemical; settings: 35°C, 5-FU 1.25 mg/mL in donor phase; control slope = Km
How it was run: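 Dynamic dialysis was run at 35°C across porous cellulose (12.5 kDa cutoff). The donor held 5 mL of lyophilised-then-regenerated nanoparticles, plain drug solution, or drug with 0.25 mg/mL chitosan HCl; the receiver held 100 mL demineralised water under sink conditions. The receiver was sampled at intervals for HPLC (RP-18, 0.05 M KH2PO4/0.1% triethylamine, UV 266 nm). Ff came from the ln[(Cd/Cd0)×100]-vs-time slope; ≥3 repeats.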

[2] = Dynamic dialysis at 4°C: drug–polymer interactions in TSOH, sol state; type: physicochemical; settings: 5-FU 1.25 mg/mL, printed value is slope ×10^3
How it was run: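 Sol-state formulations were tested by dynamic dialysis at 4°C. The donor held 5 mL of formulation; the receiver held 100 mL of 0.08 M HCl with β-glycerophosphate. Receiver drug was measured at intervals. Each day's run order was control, two formulations, then control again on the same membrane, with a fresh membrane daily. Bound fraction was taken as 1−Ff from the log-linear slope.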

For `O=c1[nH]cc(F)c(=O)[nH]1` [Control, 5-fluorouracil], the “slope of straight line ± standard deviation, ln[(Cd/Cd0)×100] vs t” value [1] was 0.841±0.029 hours and the “Modulus of straight-line slope (×10^3) ± SD (n=8)” value [2] was 5.06±0.75 1/minutes.
